# Results published in ChEMBL document CHEMBL1123760, “Synthesis and oral antifungal activity of novel azolylpropanolones and related compounds” (1987).
# What was measured:
# Format in all cases: functional
# [1] = test system: Candida albicans; assay: In vitro antifungal activity against Candida albicans
# Outline: (§1)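 Broth microdilution MIC in Sabouraud's glucose broth; final inocula 1 × 10^5 cells/mL (yeast) or 1 × 10^5 conidia/mL (mold and dermatophyte).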
# [2] = test system: Candida albicans; assay: Minimum effective concentration for inhibition of pseudomycelium formation in Candida albicans; details: for minimal effective concentration: Candida albicans, read-out: MEC
# Outline: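 C. albicans KE-2 (clinical isolate) at a final 1 × 10^6 yeast cells/mL in EMEM with 20% calf serum; compounds diluted by the same microtiter system as for MICs. After incubation, wells were Giemsa-stained (5% in phosphate buffer) and read by microscope. MEC is the lowest concentration preventing typical pseudomycelium formation.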
# [3] = test system: Trichophyton benhamiae; assay: In vitro antifungal activity against Trichophyton asteroides; outline: as §1
# [4] = test system: Aspergillus fumigatus; assay: In vitro antifungal activity against Aspergillus fumigatus; outline: as §1
# [5] = Candida albicans, read-out: MIC
# [6] = Trichophyton benhamiae, read-out: MIC
# [7] = Aspergillus fumigatus, read-out: MIC
"MIC [1, 5] [µg/mL]","MIC [3, 6] [µg/mL]","MIC [4, 7] [µg/mL]",MIC [1] [µg/mL],MIC [3] [µg/mL],MIC [4] [µg/mL],Structure (SMILES),minimal effective concentration [2] [µg/mL],MEC [2] [µg/mL]
> 100,3.1,> 100,–,–,–,O=C1O[C@H](c2ccc(F)cc2)[C@@](Cn2cncn2)(c2ccc(F)cc2)O1,2.5,–
100,6.3,> 100,–,–,–,O=C1O[C@H](c2cccc(Cl)c2)[C@@](Cn2cncn2)(c2cccc(Cl)c2)O1,> 20,–
–,–,–,100,0.1,50,CC(O)(c1ccc(Cl)cc1)C(O)(Cn1cncn1)c1ccc(Cl)cc1 (stereo in doubt; 193),–,0.36
> 100,0.1,> 100,–,–,–,Fc1ccc([C@H]2OCO[C@]2(Cn2cncn2)c2ccc(Cl)cc2Cl)cc1,0.31,–
> 100,0.1,25,–,–,–,CC(O)(c1ccc(F)cc1)C(O)(Cn1cncn1)c1ccc(Cl)cc1Cl (stereo in doubt; 173),0.31,–
> 100,1.6,> 100,–,–,–,Cc1ccc(C(O)C(O)(Cn2cncn2)c2ccc(C)cc2)cc1 (stereo not drawn),2.5,–
> 100,6.3,> 100,–,–,–,CC(C)[C@H]1OC(=O)O[C@@]1(Cn1cncn1)c1ccc(Cl)cc1,0.63,–
> 100,3.1,> 100,–,–,–,Cc1ccc([C@H]2OC(=O)O[C@]2(Cn2cncn2)c2ccccc2Cl)cc1,0.63,–
> 100,0.8,> 100,–,–,–,O=C(c1ccc(Cl)cc1)C(O)(Cn1cncn1)c1ccccc1Cl (stereo not drawn),10,–
> 100,6.3,> 100,–,–,–,CC(C)C(O)(Cn1cncn1)C(O)(c1ccc(Cl)cc1)c1ccc(Cl)cc1 (stereo not drawn),> 20,–
> 100,0.4,> 100,–,–,–,O=C1O[C@H](c2ccc(Cl)cc2Cl)[C@@](Cn2cncn2)(c2ccccc2)O1,1.25,–
> 100,> 100,> 100,–,–,–,O=C(c1ccc(F)cc1)C(O)(Cn1cnnc1)c1ccccc1Cl (stereo not drawn),> 20,–
> 100,1.6,> 100,–,–,–,CC(C)[C@H]1OC(=O)O[C@]1(Cn1cncn1)c1ccc(Cl)cc1,0.31,–
> 100,0.1,> 100,–,–,–,O=S1O[C@H](c2ccccc2)[C@](Cn2cncn2)(c2ccc(Cl)cc2Cl)O1 (stereo partly drawn),0.08,–
> 100,0.2,> 100,–,–,–,Fc1ccc([C@H]2OCO[C@]2(Cn2cncn2)c2ccc(Cl)cc2)cc1,0.63,–
> 100,0.1,50,–,–,–,O=S1O[C@H](c2ccccc2)[C@@](Cn2cncn2)(c2ccc(Cl)cc2Cl)O1 (stereo partly drawn),0.04,–

# The remaining lines, values behind:
Structure (SMILES),"MIC [1, 5] [µg/mL]","MIC [3, 6] [µg/mL]","MIC [4, 7] [µg/mL]",MIC [1] [µg/mL],MIC [3] [µg/mL],MIC [4] [µg/mL],minimal effective concentration [2] [µg/mL],MEC [2] [µg/mL]
CCCC(=O)C(O)(Cn1cncn1)c1ccccc1Cl (stereo not drawn),> 100,0.8,100,–,–,–,0.04,–
COc1ccccc1C(=O)C(O)(Cn1cncn1)c1ccccc1OC (stereo not drawn),> 100,12.5,> 100,–,–,–,> 20,–
CC(O)(c1ccc(Cl)cc1)C(O)(Cn1cncn1)c1ccc(Cl)cc1Cl (stereo in doubt; 175),> 100,0.1,25,–,–,–,–,0.31
O=C(c1ccccc1Cl)C(O)(Cn1cncn1)c1ccccc1 (stereo not drawn),> 100,1.6,> 100,–,–,–,> 20,–
O=C(c1cccc(Cl)c1)C(O)(Cn1cncn1)c1cccc(Cl)c1 (stereo not drawn),> 100,3.13,> 100,–,–,–,> 20,–
OC(c1ccccc1)C(O)(Cn1cncn1)c1ccccc1 (stereo not drawn),> 100,25,> 100,–,–,–,> 20,–
CC(O)(c1ccc(F)cc1)C(O)(Cn1ccnc1)c1ccccc1Cl (stereo not drawn),> 100,0.1,100,–,–,–,1.25,–
O=C(c1ccccn1)C(O)(Cn1cncn1)c1ccccn1 (stereo not drawn),> 100,> 100,> 100,–,–,–,> 20,–
O=C(c1ccc(Cl)cc1Cl)C(O)(Cc1ccccc1)Cn1cncn1 (stereo not drawn),> 100,1.6,> 100,–,–,–,5,–
O=C(c1ccc(Cl)cc1Cl)C(O)(Cn1cnnc1)c1ccc(Cl)cc1Cl (stereo not drawn),> 100,25,> 100,–,–,–,> 20,–
O=C(c1ccc(Cl)cc1)C(O)(Cn1cnnc1)c1ccc(Cl)cc1 (stereo not drawn),> 100,50,> 100,–,–,–,> 20,–
